Legend:
[1] = target: T1, Myosin-IIIb (Homo sapiens) (UniProt Q8WXR4); test: Inhibition of MYO3B at 1 uM
T1 sequence (whole entry): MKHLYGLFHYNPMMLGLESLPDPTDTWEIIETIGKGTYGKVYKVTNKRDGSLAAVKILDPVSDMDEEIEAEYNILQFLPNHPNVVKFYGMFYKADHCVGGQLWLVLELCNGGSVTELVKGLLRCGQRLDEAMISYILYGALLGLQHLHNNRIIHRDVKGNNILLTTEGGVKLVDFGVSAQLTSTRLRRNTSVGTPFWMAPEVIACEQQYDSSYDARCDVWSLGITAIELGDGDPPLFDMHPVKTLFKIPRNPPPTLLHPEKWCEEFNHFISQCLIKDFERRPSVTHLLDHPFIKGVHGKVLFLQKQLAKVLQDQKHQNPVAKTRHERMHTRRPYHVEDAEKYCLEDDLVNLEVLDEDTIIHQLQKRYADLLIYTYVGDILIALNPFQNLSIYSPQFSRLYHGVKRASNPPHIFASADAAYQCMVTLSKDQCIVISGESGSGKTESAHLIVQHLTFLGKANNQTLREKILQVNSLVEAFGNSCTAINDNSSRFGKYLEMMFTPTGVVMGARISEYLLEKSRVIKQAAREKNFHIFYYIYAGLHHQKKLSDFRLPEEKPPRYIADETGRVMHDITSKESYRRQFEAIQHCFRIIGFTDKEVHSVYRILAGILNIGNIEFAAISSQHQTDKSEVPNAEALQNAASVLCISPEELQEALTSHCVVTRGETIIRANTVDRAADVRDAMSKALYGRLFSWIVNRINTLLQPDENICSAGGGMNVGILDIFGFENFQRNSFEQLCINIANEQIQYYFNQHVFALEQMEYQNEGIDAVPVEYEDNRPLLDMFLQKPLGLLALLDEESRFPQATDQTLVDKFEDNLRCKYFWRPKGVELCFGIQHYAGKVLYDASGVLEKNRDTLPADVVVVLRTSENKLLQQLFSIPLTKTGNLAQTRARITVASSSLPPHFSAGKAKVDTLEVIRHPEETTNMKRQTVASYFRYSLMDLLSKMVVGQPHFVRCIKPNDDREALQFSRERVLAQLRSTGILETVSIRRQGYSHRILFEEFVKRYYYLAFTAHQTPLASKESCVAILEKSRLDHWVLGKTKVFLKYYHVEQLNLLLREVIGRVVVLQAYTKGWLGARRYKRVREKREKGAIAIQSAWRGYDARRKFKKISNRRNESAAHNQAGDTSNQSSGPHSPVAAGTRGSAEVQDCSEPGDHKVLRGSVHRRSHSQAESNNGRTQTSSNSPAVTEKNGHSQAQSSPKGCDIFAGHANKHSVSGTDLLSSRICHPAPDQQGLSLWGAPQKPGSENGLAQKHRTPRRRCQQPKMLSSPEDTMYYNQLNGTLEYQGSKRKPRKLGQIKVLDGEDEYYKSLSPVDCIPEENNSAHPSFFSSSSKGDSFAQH

[2] = target: T2, Serine/threonine-protein kinase DCLK1 (Homo sapiens) (UniProt O15075); test: Inhibition of DCAMKL1 at 1 uM
T2 sequence (whole entry): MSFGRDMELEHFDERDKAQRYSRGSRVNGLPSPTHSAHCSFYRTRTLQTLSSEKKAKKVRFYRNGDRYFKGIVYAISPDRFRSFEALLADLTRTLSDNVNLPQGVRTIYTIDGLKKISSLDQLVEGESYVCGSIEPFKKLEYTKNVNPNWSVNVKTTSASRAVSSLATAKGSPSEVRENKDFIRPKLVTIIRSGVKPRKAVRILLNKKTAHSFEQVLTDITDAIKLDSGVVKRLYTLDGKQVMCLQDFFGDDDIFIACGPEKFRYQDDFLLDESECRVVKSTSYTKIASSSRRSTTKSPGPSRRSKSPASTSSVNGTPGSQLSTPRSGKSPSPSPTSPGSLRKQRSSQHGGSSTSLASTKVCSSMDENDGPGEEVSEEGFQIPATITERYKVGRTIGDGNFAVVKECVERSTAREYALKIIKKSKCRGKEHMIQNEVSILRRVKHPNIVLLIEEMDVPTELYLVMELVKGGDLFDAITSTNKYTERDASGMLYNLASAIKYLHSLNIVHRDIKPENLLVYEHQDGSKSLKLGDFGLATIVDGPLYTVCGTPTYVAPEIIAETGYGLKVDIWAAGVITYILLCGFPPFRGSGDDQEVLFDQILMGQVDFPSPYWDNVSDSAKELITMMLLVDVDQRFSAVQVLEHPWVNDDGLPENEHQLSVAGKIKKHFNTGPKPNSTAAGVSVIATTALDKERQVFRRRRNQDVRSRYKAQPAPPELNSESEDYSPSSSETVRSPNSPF

[3] = target: Calcium/calmodulin-dependent protein kinase kinase 2 (Homo sapiens) (UniProt Q96RR4); test: Inhibition of CAMKK2 at 1 uM
Sequence of Calcium/calmodulin-dependent protein kinase kinase 2 (Homo sapiens) (Q96RR4 2-588 limits assumed): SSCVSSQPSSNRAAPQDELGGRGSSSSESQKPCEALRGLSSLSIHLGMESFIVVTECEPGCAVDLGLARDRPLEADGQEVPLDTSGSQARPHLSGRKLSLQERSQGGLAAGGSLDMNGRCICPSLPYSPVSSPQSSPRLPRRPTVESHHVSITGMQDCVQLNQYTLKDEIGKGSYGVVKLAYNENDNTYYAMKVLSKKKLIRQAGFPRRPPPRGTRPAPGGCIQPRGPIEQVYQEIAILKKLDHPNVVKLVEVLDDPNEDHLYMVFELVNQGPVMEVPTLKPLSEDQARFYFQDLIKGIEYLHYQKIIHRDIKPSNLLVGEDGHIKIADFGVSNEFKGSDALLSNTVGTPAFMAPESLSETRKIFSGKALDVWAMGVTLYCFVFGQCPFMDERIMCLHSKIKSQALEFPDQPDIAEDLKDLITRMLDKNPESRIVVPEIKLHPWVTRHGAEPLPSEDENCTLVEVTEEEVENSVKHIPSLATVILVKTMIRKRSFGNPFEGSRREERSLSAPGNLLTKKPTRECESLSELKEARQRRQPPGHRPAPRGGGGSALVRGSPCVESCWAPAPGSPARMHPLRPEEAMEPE
Procedure, shortened: (§1)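 Ambit KINOMEscan screen at a single concentration across a 250–400 kinase panel, recorded as percent inhibition. Selectivity was expressed as S(90), the fraction of kinases inhibited >90%.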

[4] = target: Mast/stem cell growth factor receptor Kit (Homo sapiens) (UniProt P10721); test: Inhibition of KIT at 1 uM
Sequence of Mast/stem cell growth factor receptor Kit (Homo sapiens) (P10721 whole entry): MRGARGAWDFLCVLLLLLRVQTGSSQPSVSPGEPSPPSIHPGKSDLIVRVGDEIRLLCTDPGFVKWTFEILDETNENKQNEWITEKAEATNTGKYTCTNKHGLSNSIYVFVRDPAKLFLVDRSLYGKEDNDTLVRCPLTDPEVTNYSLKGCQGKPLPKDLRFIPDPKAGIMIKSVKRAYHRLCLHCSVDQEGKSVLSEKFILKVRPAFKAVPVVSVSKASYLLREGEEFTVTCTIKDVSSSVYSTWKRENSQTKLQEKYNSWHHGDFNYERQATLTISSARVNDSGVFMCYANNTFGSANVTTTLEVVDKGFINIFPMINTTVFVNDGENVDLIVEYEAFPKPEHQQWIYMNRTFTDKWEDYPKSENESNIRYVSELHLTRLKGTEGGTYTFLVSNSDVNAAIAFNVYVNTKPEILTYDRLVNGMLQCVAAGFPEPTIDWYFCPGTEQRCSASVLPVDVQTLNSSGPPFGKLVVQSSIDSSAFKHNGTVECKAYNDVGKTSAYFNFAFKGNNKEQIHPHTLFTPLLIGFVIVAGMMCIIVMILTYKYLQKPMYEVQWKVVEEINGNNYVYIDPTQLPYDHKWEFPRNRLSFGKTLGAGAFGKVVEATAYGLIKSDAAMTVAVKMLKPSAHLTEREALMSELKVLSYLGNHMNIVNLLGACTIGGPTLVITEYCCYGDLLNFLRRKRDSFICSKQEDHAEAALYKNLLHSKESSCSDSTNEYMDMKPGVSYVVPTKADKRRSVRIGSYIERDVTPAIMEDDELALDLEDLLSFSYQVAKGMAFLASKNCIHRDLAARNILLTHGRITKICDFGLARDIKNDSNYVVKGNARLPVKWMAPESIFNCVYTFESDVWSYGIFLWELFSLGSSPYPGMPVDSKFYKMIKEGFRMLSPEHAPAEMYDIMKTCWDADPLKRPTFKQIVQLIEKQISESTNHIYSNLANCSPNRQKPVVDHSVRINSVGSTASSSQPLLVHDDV
Procedure, shortened: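 Single-concentration screen on the Ambit KINOMEscan platform, run against a panel of 250–400 kinases. Per-kinase inhibition was also summarized as S(90), the fraction of kinases inhibited by more than 90%.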

[5] = target: Tyrosine-protein kinase receptor UFO (Homo sapiens) (UniProt P30530); test: Inhibition of AXL at 1 uM; procedure, shortened: as §1
Sequence of Tyrosine-protein kinase receptor UFO (Homo sapiens) (P30530 whole entry): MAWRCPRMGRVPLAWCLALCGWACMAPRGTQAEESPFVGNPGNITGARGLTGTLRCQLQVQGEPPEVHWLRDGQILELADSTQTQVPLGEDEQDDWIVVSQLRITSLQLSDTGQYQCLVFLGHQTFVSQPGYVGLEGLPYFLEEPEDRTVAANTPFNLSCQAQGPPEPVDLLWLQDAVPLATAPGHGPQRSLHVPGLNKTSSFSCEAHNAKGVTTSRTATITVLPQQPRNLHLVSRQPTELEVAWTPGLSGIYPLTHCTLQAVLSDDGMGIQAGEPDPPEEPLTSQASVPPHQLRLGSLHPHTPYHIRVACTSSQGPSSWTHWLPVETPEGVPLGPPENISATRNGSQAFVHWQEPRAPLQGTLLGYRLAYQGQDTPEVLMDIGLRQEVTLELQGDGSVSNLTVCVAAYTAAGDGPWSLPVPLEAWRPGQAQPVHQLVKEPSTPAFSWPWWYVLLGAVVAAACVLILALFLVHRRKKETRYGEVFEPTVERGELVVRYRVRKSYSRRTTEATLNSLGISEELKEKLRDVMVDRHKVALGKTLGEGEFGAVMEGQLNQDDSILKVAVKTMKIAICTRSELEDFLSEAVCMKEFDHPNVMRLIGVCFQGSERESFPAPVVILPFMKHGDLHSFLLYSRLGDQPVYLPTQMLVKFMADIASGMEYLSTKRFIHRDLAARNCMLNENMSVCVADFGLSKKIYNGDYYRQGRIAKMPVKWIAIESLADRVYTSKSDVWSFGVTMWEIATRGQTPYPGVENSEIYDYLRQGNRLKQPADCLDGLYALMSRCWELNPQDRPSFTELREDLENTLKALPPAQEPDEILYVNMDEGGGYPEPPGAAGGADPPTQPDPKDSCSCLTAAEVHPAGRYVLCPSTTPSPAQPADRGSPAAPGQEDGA

[6] = target: Mitogen-activated protein kinase kinase kinase 9 (Homo sapiens) (UniProt P80192); test: Inhibition of MLK1 at 1 uM
Sequence of Mitogen-activated protein kinase kinase kinase 9 (Homo sapiens) (P80192 whole entry, looked up): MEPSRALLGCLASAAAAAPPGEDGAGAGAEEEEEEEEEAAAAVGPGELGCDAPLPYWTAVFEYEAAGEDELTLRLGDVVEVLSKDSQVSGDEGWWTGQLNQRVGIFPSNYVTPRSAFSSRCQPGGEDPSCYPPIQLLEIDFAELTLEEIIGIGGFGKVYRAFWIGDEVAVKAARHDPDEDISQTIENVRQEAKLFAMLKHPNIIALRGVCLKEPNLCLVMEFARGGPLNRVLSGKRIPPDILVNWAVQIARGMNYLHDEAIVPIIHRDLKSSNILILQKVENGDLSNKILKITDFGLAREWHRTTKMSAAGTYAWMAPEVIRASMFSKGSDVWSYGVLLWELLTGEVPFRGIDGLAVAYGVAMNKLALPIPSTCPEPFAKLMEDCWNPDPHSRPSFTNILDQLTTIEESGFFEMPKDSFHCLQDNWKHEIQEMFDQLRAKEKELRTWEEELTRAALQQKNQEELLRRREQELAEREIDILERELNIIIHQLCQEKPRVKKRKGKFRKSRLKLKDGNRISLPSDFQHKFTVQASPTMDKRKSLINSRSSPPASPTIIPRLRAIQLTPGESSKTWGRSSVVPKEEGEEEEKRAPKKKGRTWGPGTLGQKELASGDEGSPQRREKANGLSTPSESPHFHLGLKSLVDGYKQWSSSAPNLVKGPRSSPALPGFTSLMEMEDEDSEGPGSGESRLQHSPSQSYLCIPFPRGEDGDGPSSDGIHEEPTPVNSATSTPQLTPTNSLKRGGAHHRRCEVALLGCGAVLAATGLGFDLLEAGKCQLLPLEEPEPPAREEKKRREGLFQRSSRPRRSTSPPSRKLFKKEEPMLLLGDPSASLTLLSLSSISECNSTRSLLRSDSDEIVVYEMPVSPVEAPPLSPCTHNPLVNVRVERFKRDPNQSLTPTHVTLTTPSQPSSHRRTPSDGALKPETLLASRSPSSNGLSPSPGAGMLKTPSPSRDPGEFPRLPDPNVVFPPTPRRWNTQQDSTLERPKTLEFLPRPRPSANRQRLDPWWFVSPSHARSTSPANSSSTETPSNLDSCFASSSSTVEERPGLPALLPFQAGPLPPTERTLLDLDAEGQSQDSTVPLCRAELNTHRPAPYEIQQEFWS

inhibition [1] [%] | inhibition [2] [%] | inhibition [3] [%] | inhibition [4] [%] | inhibition [5] [%] | inhibition [6] [%] | Structure (SMILES)
< 50 | 91 | < 50 | < 50 | < 50 | < 50 | CN1CCN(c2ccc(-c3cnc4c(c3)N(Cc3cc(Cl)ccc3C(F)(F)F)CCN4)cn2)CC1
 |  | < 50 | < 50 | < 50 | < 50 | O=C(O)c1ccc(-c2cnc3c(c2)N(Cc2cc(Cl)ccc2C(F)(F)F)CCN3)cc1
< 50 | 98 | < 50 | 96 | < 50 | < 50 | FC(F)(F)c1ccc(Cl)cc1CN1CCNc2ncc(-c3ccnc(N4CCNCC4)c3)cc21
< 50 | < 50 | < 50 | 75 | < 50 | < 50 | CC(=O)N1CCN(c2cc(-c3cnc4c(c3)N(Cc3cc(Cl)ccc3C(F)(F)F)CCN4)ccn2)CC1
 |  | < 50 | < 50 | < 50 | < 50 | O=C(c1ccc(-c2cnc3c(c2)N(Cc2cc(Cl)ccc2C(F)(F)F)CCN3)cc1)N1CCCCC1

More lines, now with the values behind:

Structure (SMILES) | inhibition [1] [%] | inhibition [2] [%] | inhibition [3] [%] | inhibition [4] [%] | inhibition [5] [%] | inhibition [6] [%]
O=C(c1ccc(-c2cnc3c(c2)N(Cc2cc(Cl)ccc2C(F)(F)F)CCN3)cc1)N1CCC(N2CCCC2)CC1 |  |  | < 50 | 89.5 | 93 | 
COC1CCN(C(=O)c2ccc(-c3cnc4c(c3)N(Cc3cc(Cl)ccc3C(F)(F)F)CCN4)cc2)CC1 |  |  | < 50 | < 50 | < 50 | < 50
CN1CCN(c2ccc(-c3cnc4c(c3)N(Cc3cc(F)ccc3F)CCN4)cn2)CC1 | < 50 | 94 | < 50 | 56.5 | < 50 | < 50
CN1CCN(c2ccc(-c3cnc4c(c3)N(Cc3c(F)ccc(F)c3Cl)CCN4)cn2)CC1 | < 50 | < 50 | < 50 | 73 | < 50 | < 50
CN1CCN(c2ccc(-c3cnc4c(c3)N(Cc3cc(Cl)ccc3Cl)CCN4)cn2)CC1 | < 50 | 90 | < 50 | 87 | < 50 | < 50

— ChEMBL document CHEMBL1165965, “Synthesis and structure-activity relationships of 1,2,3,4-tetrahydropyrido[2,3-b]pyrazines as potent and selective inhibitors of the anaplastic lymphoma kinase” (Bioorg Med Chem, 2010)
